Test results taken from ChEMBL document CHEMBL1131032, “Selective endothelin A receptor antagonists. 3. Discovery and structure-activity relationships of a series of 4-phenoxybutanoic acid derivatives” (J Med Chem, 1998).
Activity calls are given as the source filed them. The rule behind the calls is not given here. Where a SMILES comes first, the peptide text is derived from it. [ ]: non-standard residue; d: D form.

How the values were obtained:
[1] = biological target: T1, Endothelin-1 receptor (Rattus norvegicus, UniProt P26684); test: In vitro inhibition of [125I]ET1 binding to rat A10 cell Endothelin A receptor.; assay type: cell-based
T1 sequence (P26684 whole entry): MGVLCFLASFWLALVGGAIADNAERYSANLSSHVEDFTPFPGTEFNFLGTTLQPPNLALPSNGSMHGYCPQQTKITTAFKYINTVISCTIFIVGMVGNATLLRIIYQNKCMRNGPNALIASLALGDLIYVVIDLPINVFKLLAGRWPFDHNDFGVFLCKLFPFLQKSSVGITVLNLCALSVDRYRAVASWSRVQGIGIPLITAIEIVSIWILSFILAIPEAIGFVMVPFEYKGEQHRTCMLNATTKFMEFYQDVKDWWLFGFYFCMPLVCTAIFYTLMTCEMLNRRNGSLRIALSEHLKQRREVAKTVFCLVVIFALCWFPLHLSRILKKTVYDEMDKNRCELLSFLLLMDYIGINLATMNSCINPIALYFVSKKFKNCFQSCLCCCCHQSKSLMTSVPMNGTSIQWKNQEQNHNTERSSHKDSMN
Procedure, shortened: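 Rat A10 cells were harvested, washed in 50 mM Hepes pH 7.3 with 1 mM CaCl2 and 5 mM MgCl2, and frozen. Nonspecific binding was defined with 500 nM ET-1. IC50 came from curve fitting; mean of n ± SEM.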

[2] = biological target: T2, Endothelin receptor type B (Rattus norvegicus, UniProt P21451); test: In vitro inhibition of [125I]ET1 binding to rat cerebellum Endothelin B receptor.; assay type: tissue-based
T2 sequence (P21451 whole entry): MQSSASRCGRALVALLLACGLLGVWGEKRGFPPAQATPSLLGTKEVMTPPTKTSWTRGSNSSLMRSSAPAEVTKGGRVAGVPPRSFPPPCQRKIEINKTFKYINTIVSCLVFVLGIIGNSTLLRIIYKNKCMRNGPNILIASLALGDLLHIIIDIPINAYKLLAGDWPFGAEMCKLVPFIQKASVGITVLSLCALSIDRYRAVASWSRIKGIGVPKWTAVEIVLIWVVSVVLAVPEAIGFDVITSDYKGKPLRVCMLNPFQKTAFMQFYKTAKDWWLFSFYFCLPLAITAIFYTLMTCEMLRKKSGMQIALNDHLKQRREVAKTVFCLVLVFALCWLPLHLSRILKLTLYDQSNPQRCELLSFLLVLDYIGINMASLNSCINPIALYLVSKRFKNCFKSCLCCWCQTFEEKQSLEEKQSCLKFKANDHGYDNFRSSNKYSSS
Procedure, shortened: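 Rat cerebellum was homogenized in Tris/sucrose/EDTA buffer with protease inhibitors; the 40000g membrane pellet was used. Nonspecific binding was defined with 500 nM ET-1. IC50 by curve fitting; single experiment.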

[3] = species on record: Rattus norvegicus; test: Antagonism of ET-1 mediated contraction of isolated de-endothelialized rat aortic rings; assay type: functional, Aorta
[4] = tested on: Rattus norvegicus; test: Effect of compound on ET-1 induced changes in diastolic blood pressure in the pithed rat pretreated with BQ 788 (3 mg/kg) at 75 uM/kg (iv) dose; assay type: functional, Artery
Procedure, shortened: (§1)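 Male Sprague-Dawley rats (250–350 g), isoflurane-anesthetized, pithed and artificially respired. Dosing via the jugular vein; blood pressure via carotid artery transducer. BQ 788 (3 mg/kg) and test compound given iv 10 min before a bolus ET-1 dose–pressor curve (0.01–10 nmol/kg). Fold rightward shift from vehicle measured at the ET-1 dose giving a 40 mmHg diastolic change. Mean of 4–6 rats.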

[5] = tested on: Rattus norvegicus; test: Effect of compound on ET-1 induced changes in diastolic blood pressure in the pithed rat pretreated with BQ 788 (3 mg/kg) at 2.5 uM/kg (iv) dose; NS = Not significant; assay type: functional, organism-based; conditions: Artery; procedure, shortened: as §1
[6] = tested on: Rattus norvegicus; test: Effect of compound on ET-1 induced changes in diastolic blood pressure in the pithed rat pretreated with BQ 788 (3 mg/kg) at 7.5 uM/kg (iv) dose; assay type: functional, Artery; procedure, shortened: as §1
[7] = tested on: Rattus norvegicus; test: Effect of compound on ET-1 induced changes in diastolic blood pressure in the pithed rat pretreated with BQ 788 (3 mg/kg) at 25 uM/kg (iv) dose; assay type: functional, Artery; procedure, shortened: as §1

| Compound | IC50 [1] [µM] | IC50 [2] [µM] | other results |
| --- | --- | --- | --- |
| O=C(O)c1cc(-c2ccc(OCc3ccccc3)cc2OCc2ccccc2)n[nH]1 | 1 | > 30 | – |
| Cc1ccccc1C(CCC(=O)O)Oc1cccc(OCc2ccsc2)c1 (stereo not drawn) | 0.871 | > 30 | – |
| Cc1ccccc1C(CCC(=O)O)Oc1cc(OCc2ccsc2)ccc1C(=O)O (stereo not drawn) | 0.207 | > 10 | – |
| Cc1ccccc1[C@@H](CCC(=O)O)Oc1cc(OCc2ccsc2)ccc1C#N | – | > 10 | pKB [3]: 7.4 |
| CC(=O)c1ccc(OCc2ccsc2)cc1OC(CCC(=O)O)c1ccccc1C (stereo not drawn) | 0.026 | 10 | – |
| Cc1ccccc1[C@@H](CCC(=O)O)Oc1cc(OCc2ccc3c(c2)OCO3)ccc1C#N | 0.069 | 10 | – |
| CC(C)C[C@@H]1NC(=O)[C@@H](C(C)C)NC(=O)[C@@H]2CCCN2C(=O)[C@@H](CC(=O)O)NC(=O)[C@@H](Cc2c[nH]c3ccccc23)NC1=O [BQ-123] (cyclo(L[dW][dD]P[dV])) | 0.014 | – | – |
| Cc1ccccc1C(CCC(=O)O)Oc1cc(OCc2ccsc2)ccc1C(N)=O (stereo not drawn) | 0.029 | 10 | – |
| Cc1ccccc1C(CCC(=O)O)Oc1cc(OCc2ccsc2)ccc1-c1cc(C(=O)O)[nH]n1 (stereo not drawn) | 0.007 | 3 | pKB [3]: 7.3 |
| Cc1ccccc1C(CCC(=O)O)C(=O)c1cccc(OCc2ccsc2)c1 (stereo not drawn) | 0.11 | > 30 | pKB [3]: 5.7 |
| Cc1ccccc1C(CCC(=O)O)Oc1cc(OCc2ccsc2)ccc1-c1ncco1 (stereo not drawn) | 0.02 | 10 | – |
| Cc1ccccc1C(CCC(=O)O)Oc1cc(OCc2ccsc2)ccc1-c1cc[nH]n1 (stereo not drawn) | 0.02 | 10 | – |
| Cc1ccccc1[C@@H](CCC(=O)O)Oc1cc(OCc2ccncc2)ccc1C#N | 0.02 | 10 | pKB [3]: 7.1 |
| Cc1ccccc1C(CCC(=O)O)Oc1cc(OCc2ccsc2)ccc1-c1ccccn1 (stereo not drawn) | 0.04 | 10 | – |
| Cc1ccccc1[C@H](CCC(=O)O)Oc1cc(OCc2ccsc2)ccc1C#N | – | 10 | – |
| Cc1ccccc1[C@@H](CCC(=O)O)Oc1cc(OCc2cccnc2)ccc1C#N | 0.005 | 10 | Shift [4]: 36.58; Shift [5]: inactive; Shift [6]: 2.27; Shift [7]: 10.48 |
| Cc1ccccc1C(CCC(=O)O)Oc1cc(OCc2ccsc2)ccc1C#N (stereo not drawn) | – | 5 | – |
| Cc1ccccc1C(CCC(=O)O)Oc1cc(OCc2ccsc2)ccc1-c1ncc[nH]1 (stereo not drawn) | 0.163 | > 10 | – |
| Cc1ccccc1[C@@H](CCC(=O)O)Oc1cc(OCc2cnsc2)ccc1C#N | 0.007 | 10 | pKB [3]: 7.3 |
